Drawing on ChEMBL document CHEMBL1142702, “Dynamic receptor-based pharmacophore model development and its application in designing novel HIV-1 integrase inhibitors” (J Med Chem, 2005), this text covers IC50 for 23 molecules.

The target of test [1] is T1, Human immunodeficiency virus type 1 integrase (Human immunodeficiency virus 1, UniProt Q7ZJM1). The test is described as follows: Concentration to inhibit 3' processing of wild type Human immunodeficiency virus-1 integrase. In short, it runs like this: (§1)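 Recombinant wild-type IN, 200 nM final, preincubated with inhibitor at 30 °C for 30 min. 20 nM 5′-32P-labeled 21-mer duplex substrate then added for 1 h. Quenched with formamide loading dye. 19-mer or strand-transfer product fraction gave percent inhibition. IC50 from log concentration versus percent inhibition.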

For test [2], the target named is T1, Human immunodeficiency virus type 1 integrase. The test is described as follows: Concentration to inhibit strand transfer of wild type Human immunodeficiency virus-1 integrase. In outline: as §1
For test [3] the target is unchanged. The test is described as follows: Concentration to inhibit 3' processing of wild type Human immuno deficiency virus-1 integrase. In outline:
as §1

For test [4] the target is unchanged. Kind of test: Concentration to inhibit strand transfer of wild type Human immuno deficiency virus-1 integrase. In outline: as §1
The target is the same in test [5]. Kind of test: Concentration to inhibit 3' processing of soluble mutant (F185K, C280S) of wild type Human immunodeficiency virus-1 integrase. In outline:
(§2)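 Integrase (200 nM final) is preincubated with inhibitor for 30 min at 30 °C in buffer with MOPS pH 7.2, HEPES pH 7.5, 7.5 mM MnCl2, 50 mM NaCl, BSA, DTT, 2-mercaptoethanol, glycerol, EDTA and 10% DMSO. Then 20 nM 5′-32P-labelled 21-mer duplex substrate is added for 1 h, and the reaction is quenched with formamide/EDTA dye. The fraction converted to 19-mer (3′-processing) or to strand-transfer products gives percent inhibition, and IC50 comes from log concentration versus percent inhibition.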

For test [6] the target is unchanged. The test is described as follows: Concentration to inhibit strand transfer of soluble mutant (F185K, C280S) of wild type Human immunodeficiency virus-1 integrase. In short, it runs like this: as §2

As to `C/C(CC(=O)Nc1c(C)cc(C)cc1C)=N\NC(=O)c1ccc(O)cc1O`, the values for the IC50 in test [1] and in test [2] were more than 1000 µM and 150 µM, respectively.

Regarding `COc1ccc(NS(=O)(=O)c2cccc(C(=O)Nc3ccccc3C(=O)O)c2)cc1`, the IC50 in test [3] stood at 355 µM; in test [4], 300 µM.

As for `O=C(O)c1cc(NS(=O)(=O)c2ccc(NCCCN3CCOCC3)c([N+](=O)[O-])c2)cc(C(=O)O)c1`, the results for the IC50 in test [3] and in test [4] were 140 µM and 100 µM, respectively.

Take `CCOC(=O)c1cc(C(=O)OCC)c(SCC(=O)Nc2ccc(Br)cc2)nc1O`: the half-inhibitory concentration (IC50) in test [3] and in test [4] was more than 100 µM each time.

For `O=C(c1ccccc1)c1ccc(OCC(O)COc2ccc(C(=O)c3ccccc3)c(O)c2)cc1O`, the concentration for half-maximal inhibition (IC50) in test [3] and in test [4] was more than 100 µM in each case.

For `O=C(NCc1ccco1)c1cc(C(=O)NCc2ccco2)cc(C(=O)NCc2ccco2)c1`, the figures for the IC50 in test [3] and in test [4] were 37 µM and 8 µM, respectively.

In the case of `Cc1ccc(NC(=O)C(=O)NCc2ccc(/C=N\NC(=O)C(=O)Nc3cc(Cl)ccc3C)o2)cc1C`, the IC50 in test [3] is more than 100 µM; in test [5], 510 µM; in test [4], more than 100 µM; in test [6], 70 µM.

For `COc1ccc(C(=O)Nc2ccc(Cc3ccc(NC(=O)c4ccc(OC)cc4)c(O)c3)cc2O)cc1`, the 50% inhibitory concentration (IC50) in test [3] and in test [4] was more than 100 µM throughout.

For `O=C(O)c1cc(NS(=O)(=O)c2ccc(NCc3ccccc3)c([N+](=O)[O-])c2)cc(C(=O)O)c1`, the 50% inhibitory concentration (IC50) in test [1] was more than 100 µM; in test [2] it was 66 µM.

`CCc1cc(/C=N/CC/N=C/c2cc(CC)sc2S)c(S)s1`: the concentration for half-maximal inhibition (IC50) was more than 100 µM in test [3], more than 100 µM in test [5], 21 µM in test [4] and 6 µM in test [6].

As for `CCOc1ccc2[nH]c(SCC(=O)Nc3cc(C(=O)O)cc(C(=O)O)c3)nc2c1`, the IC50 in test [1] and in test [2] was more than 100 µM throughout.

For `COC(=O)c1cc(NS(=O)(=O)c2ccc(NCc3cccnc3)c(N)c2)cc(C(=O)OC)c1`, the IC50 in test [3] and in test [4] was more than 100 µM throughout.

In the case of `O=C(N/N=C/c1ccc(O)cc1O)c1cc(C2CC2)[nH]n1`, the concentration for half-maximal inhibition (IC50) in test [3] was determined as 177 µM; in test [4], 43 µM.

In the case of `O=C(Nc1ccc(Cc2ccc(O)c(NC(=O)c3ccccc3F)c2)cc1O)c1ccccc1F`, the half-maximal inhibitory concentration (IC50) was 205 µM in test [5], 33 µM in test [6], more than 100 µM in test [1] and more than 100 µM in test [2].

As for `O=C(NCc1cccc(CNC(=O)C(=O)NCc2ccco2)c1)C(=O)NCc1ccco1`, the IC50 in test [3] was more than 100 µM; in test [5], 1000 µM; in test [4], more than 100 µM; in test [6], 40 µM.

On to `O=C(Nc1ccc(Cc2ccc(NC(=O)c3cccs3)c(C(=O)O)c2)cc1C(=O)O)c1cccs1`, for which the IC50 in test [1] was determined as 63 µM; in test [2] it was 38 µM.

`COC(=O)C1=C(O)/C(=C\c2ccc(CNC(=O)C(=O)Nc3ccc(C)cc3)o2)N=C1C`: the IC50 in test [1] is more than 100 µM; in test [2], 81 µM.

On to `COC(=O)c1sccc1NC(=O)c1ccc(C(=O)Nc2ccsc2C(=O)OC)cc1`, for which the values for the IC50 in test [1] and in test [2] were more than 100 µM and 97 µM, respectively.

With `CCOC(=O)C(=O)NCc1ccc(/C=C2/N=C(C)C(C(=O)OCC)=C2O)o1`, the 50% inhibitory concentration (IC50) in test [1] and in test [2] was more than 100 µM throughout.

For `O=C(Nc1ccc(Cc2ccc(NC(=O)c3cccc([N+](=O)[O-])c3)c(C(=O)O)c2)cc1C(=O)O)c1cccc([N+](=O)[O-])c1`, the values for the IC50 in test [1] and in test [2] were 15 µM and 13 µM, respectively.

`COc1ccc2[nH]c(SCC(=O)Nc3ccc(O)c(C(=O)O)c3)nc2c1`: the IC50 in test [3] and in test [4] was more than 100 µM throughout.

`CCN(CC)c1ccc(/C=N/Nc2nonc2N)c(O)c1`: the IC50 in test [1] and in test [2] was more than 100 µM each time.

Consider `COc1cc(/C=N/NC(=O)c2cc(C3CC3)[nH]n2)ccc1O`, for which the half-inhibitory concentration (IC50) in test [3] and in test [4] was more than 100 µM throughout.

The IC50 is the concentration that gives 50% inhibition. High values mean weaker potency in that assay, low ones greater potency in that assay.
